In ChEMBL document CHEMBL2040797, “Synthesis of benzimidazoles bearing oxadiazole nucleus as anticancer agents” (2012):

Columns and labels:
Type in all cases: functional
[1] = test system: OVCAR-3; assay: Cytotoxicity against human OVCAR3 cells after 48 hrs by sulforhodamine B assay; conditions: OVCAR-3, 48 h
In short: (§1)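 NCI 60-panel screen. Cells were grown in RPMI 1640 with 5% FBS and L-glutamine and plated at 5000–40,000 cells/well according to doubling time. They were preincubated 24 h at 37 °C, 5% CO2, then exposed 48 h to five 10-fold dilutions. Adherent cells were fixed with cold TCA, final 10%; suspension cells were fixed after settling. Cells were stained with 0.4% SRB and read at 515 nm. Tz/C/Ti growth curves gave GI50, TGI and LC50.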

[2] = test system: SK-MEL-28; assay: Growth inhibition of human SK-MEL-28 cells at 10 uM after 48 hrs by sulforhodamine B assay; conditions: SK-MEL-28, 48 h, read-out: GI
In short: (§2)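 NCI-60 single-dose screen. Cells grown in RPMI 1640 with 5% FBS and L-glutamine, plated at 5000–40,000 cells/well by doubling time, and preincubated 24 h at 37 °C, 5% CO2. Compound stocks in DMSO, added at one concentration, then incubated 48 h. Adherent cells fixed with cold TCA (10% final), stained with 0.4% SRB, dye solubilized in 10 mM Tris base, A515 read. Reported as percent growth relative to untreated control.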

[3] = test system: SK-MEL-28; assay: Cytotoxicity against human SK-MEL-28 cells after 48 hrs by sulforhodamine B assay; conditions: SK-MEL-28, 48 h; in short: as §1
[4] = test system: RXF 393; assay: Growth inhibition of human RXF393 cells at 10 uM after 48 hrs by sulforhodamine B assay; conditions: RXF 393, 48 h, read-out: GI
In short: (§3)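 NCI one-dose primary screen at 10 (printed mM) across the 60-line panel. Cells in RPMI 1640 with 5% FBS and 2 mM L-glutamine, plated at 5000–40,000 cells/well and incubated 24 h before dosing. Exposure 48 h at 37 °C, 5% CO2. Adherent cells were fixed with cold TCA, suspension cells fixed after settling. SRB stain, absorbance 515 nm. Reported as percent growth of treated cells relative to control.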

[5] = test system: HCC 2998; assay: Growth inhibition of human HCC2998 cells at 10 uM after 48 hrs by sulforhodamine B assay; conditions: HCC 2998, 48 h, read-out: GI; in short: as §3
[6] = test system: SW-620; assay: Growth inhibition of human SW620 cells at 10 uM after 48 hrs by sulforhodamine B assay; conditions: SW-620, 48 h, read-out: GI; in short: as §2
[7] = test system: HCC 2998; assay: Cytotoxicity against human HCC2998 cells after 48 hrs by sulforhodamine B assay; conditions: HCC 2998, 48 h; in short: as §1
[8] = read-out: LC50 (the source's name)

O=C(CCc1nnc(-c2ccc(Cl)cc2Cl)o1)c1nc2ccccc2[nH]1
GI50 [1]: 5.63 µM | TGI [1]: 24.8 µM | CC50 [1, 8]: 90.7 µM | inhibition of growth at 10 µM [2]: 17.3% | GI50 [3]: 12.7 µM | TGI [3]: 42.7 µM | CC50 [3, 8]: 100 µM | inhibition of growth at 10 µM [4]: 18.4% | inhibition of growth at 10 µM [5]: 34.1% | inhibition of growth at 10 µM [6]: 64.2% | GI50 [7]: 6.52 µM | TGI [7]: 32.3 µM | CC50 [7, 8]: 100 µM
